# Numbered stars: 1 amine (or outer) side, 2 acyl side, 3 side chain; on linkers, the order of the positions; unused ones are H or OH. Bridge positions count the residues as written; N and C are the ends. Square brackets hold non-standard residues; d marks the D form. Peptide text beside a SMILES is read from it. I, II: the chains in the order shown. Phe(4-guanidino) = N=C(N)Nc1ccc(C[C@H](N)C(=O)O)cc1; X1 = O=C(C(=O)[*:2])[C@H](Cc1ccc(O)cc1)N[*:1]; NHCH2CH2N(Me)CH2CO = CN(CCN[*:1])CC(=O)[*:2]; NMeL = CN[C@@H](CC(C)C)C(=O)O; Pen = CC(C)(S)[C@H](N)C(=O)O; X2 = C(CN[*:1])NCCN[*:2]; Sar = CNCC(=O)O
# Columns and labels:
# [1] = biological target: T1, IgG receptor FcRn large subunit p51 (Homo sapiens, UniProt P55899); experiment: Binding affinity to soluble human FcRn at pH 6 by surface plasmon resonance assay
# Summary of the method: (§1)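 shFcRn was amine-coupled to a CM5 dextran chip, and peptide dilutions were run at pH 6 or pH 7.4 on a Biacore 3000 or T100. The equilibrium response was plotted against concentration and fitted to a steady-state affinity model to give Kd.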
# [2] = biological target: T1, IgG receptor FcRn large subunit p51; experiment: Inhibition of IgG binding to soluble human FcRn after 2 hrs by competition ELISA
# [3] = biological target: T1, IgG receptor FcRn large subunit p51; experiment: Binding affinity to soluble human FcRn at pH 7.4 by surface plasmon resonance assay; summary of the method: as §1
# [4] = biological target: T1, IgG receptor FcRn large subunit p51; experiment: Ratio of RF-Pen-TGHFG-Sar-NMeLeu-YPC IC50 to compound IC50 for soluble human FcRn
# T1 sequence (P55899 whole entry): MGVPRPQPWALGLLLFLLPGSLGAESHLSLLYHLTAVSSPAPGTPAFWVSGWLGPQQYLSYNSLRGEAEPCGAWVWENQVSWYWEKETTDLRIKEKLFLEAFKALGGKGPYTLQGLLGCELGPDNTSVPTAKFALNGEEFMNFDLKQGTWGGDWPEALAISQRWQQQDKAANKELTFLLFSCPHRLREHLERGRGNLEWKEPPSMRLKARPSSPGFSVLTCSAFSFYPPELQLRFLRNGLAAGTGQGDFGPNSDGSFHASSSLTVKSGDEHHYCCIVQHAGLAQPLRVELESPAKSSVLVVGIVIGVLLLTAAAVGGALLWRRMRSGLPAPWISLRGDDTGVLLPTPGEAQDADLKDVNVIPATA
SMILES,Kd [1],IC50 [2],Kd [3],Ratio IC50 [4]
CC(=O)N[C@@H](CCCNC(=N)N)C(=O)N[C@@H](Cc1ccccc1)C(=O)N[C@H]1CSSC[C@@H](C(N)=O)NC(=O)[C@@H]2CCCN2C(=O)C(=O)[C@H](Cc2ccc(O)cc2)NC(=O)[C@H](CC(C)C)NC(=O)CNC(=O)CNC(=O)[C@H](Cc2ccccc2)NC(=O)[C@H](Cc2cnc[nH]2)NC(=O)CNC(=O)[C@H]([C@@H](C)O)NC1=O,5900 nM,37000 nM,,
CC(=O)N[C@@H](CCCNC(=N)N)C(=O)N[C@@H](Cc1ccccc1)C(=O)N[C@H]1CC(=O)NCCCC[C@@H](C(N)=O)NC(=O)[C@@H]2CCCN2C(=O)C(=O)[C@H](Cc2ccc(O)cc2)NC(=O)[C@H](CC(C)C)N(C)C(=O)CN(C)C(=O)CNC(=O)[C@@H](Cc2ccccc2)NC(=O)[C@H](Cc2c[nH]cn2)NC(=O)CNC(=O)[C@H]([C@@H](C)O)NC1=O,140 nM,1900 nM,930 nM,
CC(=O)N[C@@H](CCCNC(=N)N)C(=O)N[C@@H](Cc1ccccc1)C(=O)N[C@@H]1C(=O)N[C@@H]([C@@H](C)O)C(=O)NCC(=O)N[C@@H](Cc2ccc(NC(=N)N)cc2)C(=O)NCC(=O)N(C)CC(=O)N(C)[C@@H](CC(C)C)C(=O)N[C@@H](Cc2ccc(O)cc2)C(=O)C(=O)N2CCC[C@H]2C(=O)N[C@H](C(N)=O)CSSC1(C)C (Ac-RF[Pen]TG[Phe(4-guanidino)]G[Sar][NMeL][X1]PC-NH2; disulfide 3-12),62 nM,1000 nM,74 nM,
CC(=O)N[C@@H](CCCNC(=N)N)C(=O)N[C@@H](Cc1ccccc1)C(=O)N[C@@H]1C(=O)N[C@@H]([C@@H](C)O)C(=O)NCC(=O)N[C@@H](Cc2cnc[nH]2)C(=O)N[C@@H](Cc2ccccc2)C(=O)N[C@H]2CCCN(CC(=O)N(C)[C@@H](CC(C)C)C(=O)N[C@@H](Cc3ccc(O)cc3)C(=O)C(=O)N3CCC[C@H]3C(=O)N[C@H](C(N)=O)CSSC1(C)C)C2=O,43 nM,430 nM,260 nM,
CC(C)C[C@H]1C(=O)N[C@@H](Cc2ccc(O)cc2)C(=O)C(=O)N2CCC[C@H]2C(=O)N[C@H](C(N)=O)CSSC(C)(C)[C@H](NC(=O)[C@H](Cc2ccccc2)NC(=O)[C@H](CCCNC(=N)N)NC(=O)CCNC(=O)CCNC(=O)CCNC(=O)CN(C)CCNC(=O)CCC(=O)N[C@@H](CCCNC(=N)N)C(=O)N[C@@H](Cc2ccccc2)C(=O)N[C@@H]2C(=O)N[C@@H]([C@@H](C)O)C(=O)NCC(=O)N[C@@H](Cc3c[nH]cn3)C(=O)N[C@@H](Cc3ccccc3)C(=O)NCC(=O)N(C)CC(=O)N(C)[C@@H](CC(C)C)C(=O)N[C@@H](Cc3ccc(O)cc3)C(=O)C(=O)N3CCC[C@H]3C(=O)N[C@H](C(N)=O)CSSC2(C)C)C(=O)N[C@@H]([C@@H](C)O)C(=O)NCC(=O)N[C@@H](Cc2c[nH]cn2)C(=O)N[C@@H](Cc2ccccc2)C(=O)NCC(=O)N(C)CC(=O)N1C,,,,220
"CC(C)C[C@H]1C(=O)N[C@@H](Cc2ccc(O)cc2)C(=O)C(=O)N2CCC[C@H]2C(=O)N[C@H](C(=O)NCC(=O)NCCNCCNC(=O)CNC(=O)[C@@H]2CSSC(C)(C)[C@H](NC(=O)[C@H](Cc3ccccc3)NC(=O)[C@@H](N)CCCNC(=N)N)C(=O)N[C@@H]([C@@H](C)O)C(=O)NCC(=O)N[C@@H](Cc3c[nH]cn3)C(=O)N[C@@H](Cc3ccccc3)C(=O)NCC(=O)N(C)CC(=O)N(C)[C@@H](CC(C)C)C(=O)N[C@@H](Cc3ccc(O)cc3)C(=O)C(=O)N3CCC[C@H]3C(=O)N2)CSSC(C)(C)[C@H](NC(=O)[C@H](Cc2ccccc2)NC(=O)[C@@H](N)CCCNC(=N)N)C(=O)N[C@@H]([C@@H](C)O)C(=O)NCC(=O)N[C@@H](Cc2c[nH]cn2)C(=O)N[C@@H](Cc2ccccc2)C(=O)NCC(=O)N(C)CC(=O)N1C (I: H-RF[Pen]TGHFG[Sar][NMeL][X1]PCG / II: H-RF[Pen]TGHFG[Sar][NMeL][X1]PCG; disulfide I:3-I:13, II:3-II:13; linker I:C-II:C via X2)",,,,120
"CC(C)C[C@H]1C(=O)N[C@@H](Cc2ccc(O)cc2)C(=O)C(=O)N2CCC[C@H]2C(=O)N[C@H](C(N)=O)CSSC(C)(C)[C@H](NC(=O)[C@H](Cc2ccccc2)NC(=O)[C@H](CCCNC(=N)N)NC(=O)CN(C)CCNC(=O)CNC(=O)[C@@H]2CSSC(C)(C)[C@H](NC(=O)[C@H](Cc3ccccc3)NC(=O)[C@@H](N)CCCNC(=N)N)C(=O)N[C@@H]([C@@H](C)O)C(=O)NCC(=O)N[C@@H](Cc3c[nH]cn3)C(=O)N[C@@H](Cc3ccccc3)C(=O)NCC(=O)N(C)CC(=O)N(C)[C@@H](CC(C)C)C(=O)N[C@@H](Cc3ccc(O)cc3)C(=O)C(=O)N3CCC[C@H]3C(=O)N2)C(=O)N[C@@H]([C@@H](C)O)C(=O)NCC(=O)N[C@@H](Cc2c[nH]cn2)C(=O)N[C@@H](Cc2ccccc2)C(=O)NCC(=O)N(C)CC(=O)N1C (H-RF[Pen]TGHFG[Sar][NMeL][X1]PCG[NHCH2CH2N(Me)CH2CO]RF[Pen]TGHFG[Sar][NMeL][X1]PC-NH2; disulfide 3-13, 18-28)",,,,130

# The next lines start with the values.
Kd [1],IC50 [2],Kd [3],Ratio IC50 [4],SMILES
,5.2 nM,,100,CC(C)C[C@H]1C(=O)N[C@@H](Cc2ccc(O)cc2)C(=O)C(=O)N2CCC[C@H]2C(=O)N[C@H](C(N)=O)CSSC(C)(C)[C@H](NC(=O)[C@H](Cc2ccccc2)NC(=O)[C@H](CCCNC(=N)N)NC(=O)CCC(=O)N(C)CCN(C)C(=O)CCC(=O)N[C@@H](CCCNC(=N)N)C(=O)N[C@@H](Cc2ccccc2)C(=O)N[C@@H]2C(=O)N[C@@H]([C@@H](C)O)C(=O)NCC(=O)N[C@@H](Cc3c[nH]cn3)C(=O)N[C@@H](Cc3ccccc3)C(=O)NCC(=O)N(C)CC(=O)N(C)[C@@H](CC(C)C)C(=O)N[C@@H](Cc3ccc(O)cc3)C(=O)C(=O)N3CCC[C@H]3C(=O)N[C@H](C(N)=O)CSSC2(C)C)C(=O)N[C@@H]([C@@H](C)O)C(=O)NCC(=O)N[C@@H](Cc2c[nH]cn2)C(=O)N[C@@H](Cc2ccccc2)C(=O)NCC(=O)N(C)CC(=O)N1C
,,,100,CC(C)C[C@H]1C(=O)N[C@@H](Cc2ccc(O)cc2)C(=O)C(=O)N2CCC[C@H]2C(=O)N[C@H](C(N)=O)CSSC(C)(C)[C@H](NC(=O)[C@H](Cc2ccccc2)NC(=O)[C@H](CCCNC(=N)N)NC(=O)CC(C)(C)CC(=O)N[C@@H](CCCNC(=N)N)C(=O)N[C@@H](Cc2ccccc2)C(=O)N[C@@H]2C(=O)N[C@@H]([C@@H](C)O)C(=O)NCC(=O)N[C@@H](Cc3c[nH]cn3)C(=O)N[C@@H](Cc3ccccc3)C(=O)NCC(=O)N(C)CC(=O)N(C)[C@@H](CC(C)C)C(=O)N[C@@H](Cc3ccc(O)cc3)C(=O)C(=O)N3CCC[C@H]3C(=O)N[C@H](C(N)=O)CSSC2(C)C)C(=O)N[C@@H]([C@@H](C)O)C(=O)NCC(=O)N[C@@H](Cc2c[nH]cn2)C(=O)N[C@@H](Cc2ccccc2)C(=O)NCC(=O)N(C)CC(=O)N1C
,4.6 nM,,110,CC(C)C[C@H]1C(=O)N[C@@H](Cc2ccc(O)cc2)C(=O)C(=O)N2CCC[C@H]2C(=O)N[C@H](C(N)=O)CSSC(C)(C)[C@H](NC(=O)[C@H](Cc2ccccc2)NC(=O)[C@H](CCCNC(=N)N)NC(=O)C[C@H](C)C(=O)N[C@@H](CCCNC(=N)N)C(=O)N[C@@H](Cc2ccccc2)C(=O)N[C@@H]2C(=O)N[C@@H]([C@@H](C)O)C(=O)NCC(=O)N[C@@H](Cc3c[nH]cn3)C(=O)N[C@@H](Cc3ccccc3)C(=O)NCC(=O)N(C)CC(=O)N(C)[C@@H](CC(C)C)C(=O)N[C@@H](Cc3ccc(O)cc3)C(=O)C(=O)N3CCC[C@H]3C(=O)N[C@H](C(N)=O)CSSC2(C)C)C(=O)N[C@@H]([C@@H](C)O)C(=O)NCC(=O)N[C@@H](Cc2c[nH]cn2)C(=O)N[C@@H](Cc2ccccc2)C(=O)NCC(=O)N(C)CC(=O)N1C
,,,110,CC(C)C[C@H]1C(=O)N[C@@H](Cc2ccc(O)cc2)C(=O)C(=O)N2CCC[C@H]2C(=O)N[C@H](C(N)=O)CSSC(C)(C)[C@H](NC(=O)[C@H](Cc2ccccc2)NC(=O)[C@H](CCCNC(=N)N)NC(=O)CCOCCOCCOCCOCCOCCC(=O)N[C@@H](CCCNC(=N)N)C(=O)N[C@@H](Cc2ccccc2)C(=O)N[C@@H]2C(=O)N[C@@H]([C@@H](C)O)C(=O)NCC(=O)N[C@@H](Cc3c[nH]cn3)C(=O)N[C@@H](Cc3ccccc3)C(=O)NCC(=O)N(C)CC(=O)N(C)[C@@H](CC(C)C)C(=O)N[C@@H](Cc3ccc(O)cc3)C(=O)C(=O)N3CCC[C@H]3C(=O)N[C@H](C(N)=O)CSSC2(C)C)C(=O)N[C@@H]([C@@H](C)O)C(=O)NCC(=O)N[C@@H](Cc2c[nH]cn2)C(=O)N[C@@H](Cc2ccccc2)C(=O)NCC(=O)N(C)CC(=O)N1C
,5.6 nM,,90,CC(C)C[C@H]1C(=O)N[C@@H](Cc2ccc(O)cc2)C(=O)C(=O)N2CCC[C@H]2C(=O)N[C@H](C(N)=O)CSSC(C)(C)[C@H](NC(=O)[C@H](Cc2ccccc2)NC(=O)[C@H](CCCNC(=N)N)NC(=O)CC[C@H](C)C(=O)N[C@@H](CCCNC(=N)N)C(=O)N[C@@H](Cc2ccccc2)C(=O)N[C@@H]2C(=O)N[C@@H]([C@@H](C)O)C(=O)NCC(=O)N[C@@H](Cc3c[nH]cn3)C(=O)N[C@@H](Cc3ccccc3)C(=O)NCC(=O)N(C)CC(=O)N(C)[C@@H](CC(C)C)C(=O)N[C@@H](Cc3ccc(O)cc3)C(=O)C(=O)N3CCC[C@H]3C(=O)N[C@H](C(N)=O)CSSC2(C)C)C(=O)N[C@@H]([C@@H](C)O)C(=O)NCC(=O)N[C@@H](Cc2c[nH]cn2)C(=O)N[C@@H](Cc2ccccc2)C(=O)NCC(=O)N(C)CC(=O)N1C
,1.6 nM,,330,CC(C)C[C@H]1C(=O)N[C@@H](Cc2ccc(O)cc2)C(=O)C(=O)N2CCC[C@H]2C(=O)N[C@H](C(N)=O)CSSC(C)(C)[C@H](NC(=O)[C@H](Cc2ccccc2)NC(=O)[C@H](CCCNC(=N)N)NCCNC(=O)CCC(=O)N[C@@H](CCCNC(=N)N)C(=O)N[C@@H](Cc2ccccc2)C(=O)N[C@@H]2C(=O)N[C@@H]([C@@H](C)O)C(=O)NCC(=O)N[C@@H](Cc3c[nH]cn3)C(=O)N[C@@H](Cc3ccccc3)C(=O)NCC(=O)N(C)CC(=O)N(C)[C@@H](CC(C)C)C(=O)N[C@@H](Cc3ccc(O)cc3)C(=O)C(=O)N3CCC[C@H]3C(=O)N[C@H](C(N)=O)CSSC2(C)C)C(=O)N[C@@H]([C@@H](C)O)C(=O)NCC(=O)N[C@@H](Cc2c[nH]cn2)C(=O)N[C@@H](Cc2ccccc2)C(=O)NCC(=O)N(C)CC(=O)N1C

# — ChEMBL document CHEMBL1156264, “Synthesis and structure-activity relationships of dimeric peptide antagonists of the human immunoglobulin G-human neonatal Fc receptor (IgG-FcRn) interaction” (J Med Chem, 2010)
